Tests used:
[1] = Selectivity index, ratio of CC50 for cytotoxicity against Balb/c mouse peritoneal macrophages to IC50 for antileishmanial activity against Leishmania amazonensis MHOM/BR/77/LTB0016 promastigotes; format: toxicity; conditions: read-out: Ratio CC50/IC50
How it was run: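 SI calculated as macrophage CC50 divided by promastigote IC50. Both values come from 72 h assays: macrophages in RPMI at 37 °C and promastigotes in Schneider's medium at 26 °C with resazurin read-out.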

Leishmania amazonensis [2] = assay: Antileishmanial activity against Leishmania amazonensis MHOM/BR/77/LTB0016 promastigotes after 72 hrs by resazurin dye based assay; format: functional, organism-based; conditions: MHOM/BR/77/LTB0016, 72 h
How it was run: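 Promastigotes grown in Schneider's insect medium with 10% HIFCS, started at 1.0×10^6 cells/mL with or without a range of compound concentrations, 26 °C for 72 h. Viability read by resazurin. IC50 by logarithmic regression. Three independent experiments in triplicate, mean ± SD.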

[3] = Cytotoxicity against Balb/c mouse peritoneal macrophages assessed as reduction in cell viability after 72 hrs by resazurin assay; format: cell-based, Peritoneal macrophage
How it was run: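 Peritoneal cells collected by lavage in RPMI 1640 with 10% HIFCS, 2 mM L-glutamine, 1 mM pyruvate, streptomycin and penicillin. Adjusted to 1.0×10^6 cells/mL, plated in triplicate, 1 h at 37 °C in 5% CO2, non-adherent cells washed off. […] Three independent experiments, mean ± SD.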

Leishmania amazonensis [4] = assay: Antileishmanial activity against Leishmania amazonensis MHOM/BR/77/LTB0016 amastigotes infected in Balb/c mouse peritoneal macrophages after 72 hrs by hematological dye based light microscopic method; format: functional, organism-based; conditions: MHOM/BR/77/LTB0016, 72 h
How it was run: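 Resident BALB/c peritoneal macrophages plated at 1×10^6/mL in RPMI, 1 h at 37 °C in 5% CO2, non-adherent cells washed off. Infected with stationary-phase promastigotes at 3:1 parasite/macrophage for 4 h, free parasites washed off, compounds added for 72 h. Slides stained with hematological dye, infected cells and amastigotes counted in at least 100 macrophages per sample. IC50 by nonlinear regression. Three independent experiments.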

[5] = Solubility of the compound in Schneider's insect medium supplemented with 10% HIFCS; format: physicochemical
[6] = Solubility of the compound in RPMI 1640 medium; format: physicochemical

IC50 (Leishmania amazonensis [4]) [µM]	solubility [5]	solubility [6]	Structure (SMILES)	selectivity ratio [1]	IC50 (Leishmania amazonensis [2]) [µM]	CC50 at 72 h [3] [µM]
7.9			CC1(Cc2ccccc2)CC(S(=O)(=O)c2ccc(F)cc2)=C(c2ccc(/C(N)=N/O)cc2)O1 (stereo unspecified)	18.9	5.4	102
			CCC1(CC)CC(S(=O)(=O)c2ccc(F)cc2)=C(c2ccc(/C(N)=N/O)cc2)O1	3	30.2	91.4
	Insoluble		CC1(Cc2cccc(/C(N)=N/O)c2)CC(S(=O)(=O)c2ccc(F)cc2)=C(c2ccc(/C(N)=N/O)cc2)O1 (stereo unspecified)		> 100	50.2
			CC1(Cc2ccc([N+](=O)[O-])cc2)CC(S(=O)(=O)c2ccc(F)cc2)=C(c2ccc(/C(N)=N/O)cc2)O1 (stereo unspecified)	5.8	16.7	97.4
7.2			Cc1ccccc1CC1(C)CC(S(=O)(=O)c2ccc(F)cc2)=C(c2ccc(/C(N)=N/O)cc2)O1 (stereo unspecified)	37	2.1	77.6
6.7			Cc1cccc(CC2(C)CC(S(=O)(=O)c3ccc(F)cc3)=C(c3ccc(/C(N)=N/O)cc3)O2)c1 (stereo unspecified)	19.9	5.6	112
9.3			CC1(Cc2ccccc2Br)CC(S(=O)(=O)c2ccc(F)cc2)=C(c2ccc(/C(N)=N/O)cc2)O1 (stereo unspecified)	12	9.1	109
10.2			CC1(Cc2ccccc2C(F)(F)F)CC(S(=O)(=O)c2ccc(F)cc2)=C(c2ccc(/C(N)=N/O)cc2)O1 (stereo unspecified)	21.9	4.8	105
			N/C(=N\O)c1ccc(C2=C(S(=O)(=O)c3ccc(F)cc3)CC3(CCCCC3)O2)cc1	1.9	49.5	92.9
			CC1(Cc2cccc([N+](=O)[O-])c2)CC(S(=O)(=O)c2ccc(F)cc2)=C(c2ccc(/C(N)=N/O)cc2)O1 (stereo unspecified)	7.5	11.6	86.6
	Insoluble	Insoluble	CC1(Cc2cccc(CO)c2)CC(S(=O)(=O)c2ccc(F)cc2)=C(c2ccc(/C(N)=N/O)cc2)O1 (stereo unspecified)		> 100	> 100
	Insoluble	Insoluble	CC1(Cc2ccc(CO)cc2)CC(S(=O)(=O)c2ccc(F)cc2)=C(c2ccc(/C(N)=N/O)cc2)O1 (stereo unspecified)		> 100	> 100
> 20			CC1(Cc2ccc(C(F)(F)F)cc2)CC(S(=O)(=O)c2ccc(F)cc2)=C(c2ccc(/C(N)=N/O)cc2)O1 (stereo unspecified)	12.6	8.2	103
			CC1(Cc2cc(C(F)(F)F)cc(C(F)(F)F)c2)CC(S(=O)(=O)c2ccc(F)cc2)=C(c2ccc(/C(N)=N/O)cc2)O1 (stereo unspecified)	8	5.4	43.1
		Insoluble	COc1ccc(CC2(C)CC(S(=O)(=O)c3ccc(F)cc3)=C(c3ccc(/C(N)=N/O)cc3)O2)cc1 (stereo unspecified)	> 4.2	24	> 100
			CC1(Cc2ccc(-c3ccccc3)c(F)c2)CC(S(=O)(=O)c2ccc(F)cc2)=C(c2ccc(/C(N)=N/O)cc2)O1 (stereo unspecified)	2	12.2	24.5
			CC1(Cc2ccc(-c3ccccc3)cc2)CC(S(=O)(=O)c2ccc(F)cc2)=C(c2ccc(/C(N)=N/O)cc2)O1 (stereo unspecified)	2.3	14.8	33.9
	Insoluble		CC1(Cc2ccc(/C(N)=N/O)cc2)CC(S(=O)(=O)c2ccc(F)cc2)=C(c2ccc(/C(N)=N/O)cc2)O1 (stereo unspecified)		> 100	42.2
			CC1(Cc2cccc(C(F)(F)F)c2)CC(S(=O)(=O)c2ccc(F)cc2)=C(c2ccc(/C(N)=N/O)cc2)O1 (stereo unspecified)	7.4	6.7	49.8
			Cc1ccc(CC2(C)CC(S(=O)(=O)c3ccc(F)cc3)=C(c3ccc(/C(N)=N/O)cc3)O2)cc1 (stereo unspecified)	2.3	23.2	54.4
		Insoluble	CC1(Cc2ccccc2)CC(S(=O)(=O)c2ccc(F)cc2)=C(c2cccc(/C(N)=N/O)c2)O1 (stereo unspecified)	> 2.7	74.7	> 200
			COc1cc(CC2(C)CC(S(=O)(=O)c3ccc(F)cc3)=C(c3ccc(/C(N)=N/O)cc3)O2)cc(OC)c1OC (stereo unspecified)	2	45.6	92.3
			CC1(C/C=C/c2ccc(C(F)(F)F)cc2)CC(S(=O)(=O)c2ccc(F)cc2)=C(c2ccc(/C(N)=N/O)cc2)O1 (stereo unspecified)	2.6	17.2	43.9
			N=C(N)c1ccc(OCCCCCOc2ccc(C(=N)N)cc2)cc1 [PENTAMIDINE]	1.5	5.7	
